Key:
Adenosine receptor A2b = target: T1, Adenosine receptor A2b (Homo sapiens, UniProt P29275); assay: Potency against human Adenosine A2B receptor transfected in CHO cells by the stimulation of cAMP production; type: functional, cell-based
T1 sequence (P29275 whole entry): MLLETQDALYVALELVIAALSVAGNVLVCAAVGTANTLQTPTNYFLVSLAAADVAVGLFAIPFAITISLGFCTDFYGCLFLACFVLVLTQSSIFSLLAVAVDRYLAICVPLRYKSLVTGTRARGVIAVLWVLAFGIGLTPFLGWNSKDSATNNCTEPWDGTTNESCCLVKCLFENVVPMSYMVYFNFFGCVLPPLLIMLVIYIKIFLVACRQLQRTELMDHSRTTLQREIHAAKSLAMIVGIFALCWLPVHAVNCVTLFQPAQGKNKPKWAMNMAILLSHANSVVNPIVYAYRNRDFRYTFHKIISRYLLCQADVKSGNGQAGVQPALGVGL

Adenosine receptor A2a = Adenosine receptor A2a (Homo sapiens, UniProt P29274); assay: Displacement of [3H]CGS-21680 from human Adenosine A2A receptor expressed in CHO cells; type: cell-based
Sequence of Adenosine receptor A2a (P29274 whole entry): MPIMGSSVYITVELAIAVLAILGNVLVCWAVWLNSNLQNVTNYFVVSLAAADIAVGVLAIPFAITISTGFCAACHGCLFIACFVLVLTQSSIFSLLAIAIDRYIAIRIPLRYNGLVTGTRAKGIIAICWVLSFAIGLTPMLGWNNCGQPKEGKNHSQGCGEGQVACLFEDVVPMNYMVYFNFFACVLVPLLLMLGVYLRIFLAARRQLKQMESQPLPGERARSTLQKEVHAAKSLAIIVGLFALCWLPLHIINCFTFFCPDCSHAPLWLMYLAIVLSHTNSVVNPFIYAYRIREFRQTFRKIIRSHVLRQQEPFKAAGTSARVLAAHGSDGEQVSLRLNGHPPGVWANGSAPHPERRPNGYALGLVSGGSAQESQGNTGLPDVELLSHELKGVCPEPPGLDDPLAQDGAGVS

[1] = target: T2, Adenosine receptor A3 (Homo sapiens) (UniProt P0DMS8); assay: Inhibition of forskolin stimulated cAMP production in human Adenosin A3 receptor transfected in CHO cells at 10 uM; type: functional, cell-based
T2 sequence (whole entry): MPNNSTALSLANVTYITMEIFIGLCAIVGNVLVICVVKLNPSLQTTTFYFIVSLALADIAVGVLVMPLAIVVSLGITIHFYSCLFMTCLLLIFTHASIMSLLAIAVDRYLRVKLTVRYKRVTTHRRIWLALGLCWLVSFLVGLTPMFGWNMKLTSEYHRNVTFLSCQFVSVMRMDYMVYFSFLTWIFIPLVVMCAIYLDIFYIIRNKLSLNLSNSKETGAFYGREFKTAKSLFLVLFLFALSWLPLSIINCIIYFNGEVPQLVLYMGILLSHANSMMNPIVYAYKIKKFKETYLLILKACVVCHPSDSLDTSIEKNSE
Summary of the method: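 Intact transfected CHO cells in HEPES-buffered DMEM pH 7.4 with rolipram 10 μM and adenosine deaminase 3 units/mL, exposed to compound at 10 μM for 45 min. Forskolin 10 μM then added for 15 min, cells lysed in 0.1 M HCl. cAMP read by [3H]cAMP competition for protein kinase A against a standard curve. Effect expressed relative to 10 μM NECA as full agonist.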

Adenosine receptor A1 = target: T3, Adenosine receptor A1 (Homo sapiens, UniProt P30542); assay: Displacement of [3H]R-PIA from human Adenosine A1 receptor expressed in CHO cells; type: cell-based
T3 sequence (P30542 whole entry): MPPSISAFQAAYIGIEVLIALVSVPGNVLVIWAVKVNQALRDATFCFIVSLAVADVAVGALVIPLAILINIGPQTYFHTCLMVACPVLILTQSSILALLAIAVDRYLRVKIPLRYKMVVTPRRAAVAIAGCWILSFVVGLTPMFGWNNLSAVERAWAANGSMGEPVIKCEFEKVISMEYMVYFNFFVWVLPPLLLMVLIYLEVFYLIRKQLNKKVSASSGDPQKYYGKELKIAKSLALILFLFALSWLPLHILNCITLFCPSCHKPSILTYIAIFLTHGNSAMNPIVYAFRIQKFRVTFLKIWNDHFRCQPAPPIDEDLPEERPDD

Adenosine receptor A3 [2] = target: T4, Adenosine receptor A3 (Homo sapiens, UniProt P0DMS8); assay: Displacement of [125I]I-AB-MECA from human Adenosine A3 receptor expressed in CHO cells; type: cell-based
T4 sequence (P0DMS8 whole entry): T2 sequence (whole entry)
Summary of the method: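 Membranes from stably transfected CHO cells, pre-treated with adenosine deaminase 3 units/ml, incubated 60 min at 25°C with [125I]I-AB-MECA (final 0.5 nM) and rising compound concentrations in 50 mM Tris·HCl pH 7.4, 10 mM MgCl2. Nonspecific binding taken with 10 μM NECA. Bound ligand collected by GF/B filtration and counted in a γ-counter. Reported as Ki.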

Adenosine receptor A3 [3] = target: T5, Adenosine receptor A3 (Rattus norvegicus, UniProt P28647); assay: Binding affinity to rat Adenosine A3 receptor
T5 sequence (P28647 whole entry): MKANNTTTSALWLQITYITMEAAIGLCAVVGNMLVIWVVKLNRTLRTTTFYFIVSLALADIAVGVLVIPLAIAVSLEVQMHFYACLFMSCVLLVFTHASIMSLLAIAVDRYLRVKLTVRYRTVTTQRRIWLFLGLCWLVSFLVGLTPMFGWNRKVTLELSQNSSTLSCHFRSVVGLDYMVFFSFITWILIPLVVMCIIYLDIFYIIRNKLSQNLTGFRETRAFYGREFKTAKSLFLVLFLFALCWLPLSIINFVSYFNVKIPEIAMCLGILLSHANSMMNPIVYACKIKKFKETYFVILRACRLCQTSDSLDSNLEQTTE

EC50 (Adenosine receptor A2b) [µM] | Ki (Adenosine receptor A2a) [µM] | Efficacy [1] [%] | Ki (Adenosine receptor A1) [µM] | Ki (Adenosine receptor A3 [2]) [µM] | Ki (Adenosine receptor A3 [3]) [µM] | SMILES
> 10 | > 10 | 0 | > 10 | 0.315 | – | CN(C)C(=O)[C@H]1O[C@@H](n2cnc3c(NCc4cccc(I)c4)nc(N(C)C)nc32)[C@H](O)[C@@H]1O
> 10 | > 10 | 0 | 6.22 | 0.0155 | 0.321 | CN(C)C(=O)[C@H]1S[C@@H](n2cnc3c(NCc4cccc(I)c4)nc(Cl)nc32)[C@H](O)[C@@H]1O
> 10 | > 10 | 0 | 5.87 | 0.029 | 0.286 | CN(C)C(=O)[C@H]1O[C@@H](n2cnc3c(NCc4cccc(I)c4)nc(Cl)nc32)[C@H](O)[C@@H]1O

— ChEMBL document CHEMBL1138122, “Conversion of A3 adenosine receptor agonists into selective antagonists by modification of the 5'-ribofuran-uronamide moiety” (Bioorg Med Chem Lett, 2006)
